Measurements as given in ChEMBL document CHEMBL1124493, “Synthesis and tumor uptake of 5-82Br- and 5-131I-labeled 5-halo-1-(2-fluoro-2-deoxy-beta-D-ribofuranosyl)uracils” (J Med Chem, 1989).
Values belong to the compound of their own block, whether it stands above or below them.

Tests used:
Mus musculus [1] = assay: Biodistribution of intravenously injected [82Br]-labeled compound in blood of BDF1 female mice bearing subcutaneous Lewis lung carcinoma after 2 hours; assay type: ADME, organism-based; details: in vivo, iv
Method in brief: (§1)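 82Br-labeled nucleoside given intravenously to female BDF1 mice bearing subcutaneous Lewis lung carcinoma, at 47-130 μg carrying 20-60 kBq. Mice sacrificed at each time point. Wet-weighed tissues γ-counted. Values are percent injected dose per gram wet tissue, mean ± SD, n = 6.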

Mus musculus [2] = assay: Biodistribution of intravenously injected [82Br]-labeled compound in muscle of BDF1 female mice bearing subcutaneous Lewis lung carcinoma after 8 hours; assay type: ADME, organism-based, Muscle tissue; details: in vivo, iv
Method in brief: (§2)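 Female BDF1 mice with subcutaneous Lewis lung carcinoma given an iv injection of [82Br]-labelled nucleoside, 47-130 μg carrying 20-60 kBq 82Br. Tissues were excised, weighed wet and γ-counted. Values are percent injected dose per gram of wet tissue, mean ± standard deviation of six animals, with organ-to-tumour ratios derived.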

Mus musculus [3] = assay: Biodistribution of intravenously injected [82Br]-labeled compound in spleen of BDF1 female mice bearing subcutaneous Lewis lung carcinoma after 24 hours; assay type: ADME, organism-based; details: in vivo, iv
Mus musculus [4] = assay: Biodistribution of intravenously injected [82Br]-labeled compound in spleen of BDF1 female mice bearing subcutaneous Lewis lung carcinoma after 1 hours; assay type: ADME, organism-based; details: in vivo, iv; method in brief: as §2
Mus musculus [5] = assay: Biodistribution of intravenously injected [82Br]-labeled compound in blood of BDF1 female mice bearing subcutaneous Lewis lung carcinoma after 0.50 hours; assay type: ADME, organism-based; details: in vivo, iv, 0.5 h; method in brief: as §1
Mus musculus [6] = assay: Biodistribution of intravenously injected [82Br]-labeled compound in stomach of BDF1 female mice bearing subcutaneous Lewis lung carcinoma after 4 hours; assay type: ADME, organism-based; details: in vivo, iv
Mus musculus [7] = assay: Biodistribution of intravenously injected [82Br]-labeled compound in gut of BDF1 female mice bearing subcutaneous Lewis lung carcinoma after 2 hours; assay type: ADME, organism-based; details: in vivo, iv; method in brief: as §2
Mus musculus [8] = assay: Biodistribution of intravenously injected [82Br]-labeled compound in gut of BDF1 female mice bearing subcutaneous Lewis lung carcinoma after 1 hours; assay type: ADME, organism-based; details: in vivo, iv; method in brief: as §1
Mus musculus [9] = assay: Biodistribution of intravenously injected [82Br]-labeled compound in tumor of BDF1 female mice bearing subcutaneous Lewis lung carcinoma after 1 hours; assay type: ADME, organism-based; details: in vivo, iv
Mus musculus [10] = assay: Biodistribution of intravenously injected [82Br]-labeled compound in heart of BDF1 female mice bearing subcutaneous Lewis lung carcinoma after 4 hours; assay type: ADME, organism-based; details: in vivo, iv; method in brief: as §2
Mus musculus [11] = assay: Biodistribution of intravenously injected [82Br]-labeled compound in spleen of BDF1 female mice bearing subcutaneous Lewis lung carcinoma after 2 hours; assay type: ADME, organism-based; details: in vivo, iv
Mus musculus [12] = assay: Biodistribution of intravenously injected [82Br]-labeled compound in kidney of BDF1 female mice bearing subcutaneous Lewis lung carcinoma after 8 hours; assay type: ADME, organism-based; details: in vivo, iv; method in brief: as §2
Mus musculus [13] = assay: Biodistribution of intravenously injected [82Br]-labeled compound in tumor of BDF1 female mice bearing subcutaneous Lewis lung carcinoma after 0.50 hours; assay type: ADME, organism-based; details: in vivo, iv, 0.5 h
Mus musculus [14] = assay: Biodistribution of intravenously injected [82Br]-labeled compound in muscle of BDF1 female mice bearing subcutaneous Lewis lung carcinoma after 0.25 hours; assay type: ADME, organism-based, Muscle tissue; details: in vivo, iv; method in brief: as §2
Mus musculus [15] = assay: Biodistribution of intravenously injected [82Br]-labeled compound in bone of BDF1 female mice bearing subcutaneous Lewis lung carcinoma after 0.25 hours; assay type: ADME, organism-based, Bone element; details: in vivo, iv; method in brief: as §1
Mus musculus [16] = assay: Biodistribution of intravenously injected [82Br]-labeled compound in lung of BDF1 female mice bearing subcutaneous Lewis lung carcinoma after 0.25 hours; assay type: ADME, organism-based; details: in vivo, iv; method in brief: as §2
Mus musculus [17] = assay: Biodistribution of intravenously injected [82Br]-labeled compound in tumor of BDF1 female mice bearing subcutaneous Lewis lung carcinoma after 24 hours; assay type: ADME, organism-based; details: in vivo, iv
Mus musculus [18] = assay: Biodistribution of intravenously injected [82Br]-labeled compound in muscle of BDF1 female mice bearing subcutaneous Lewis lung carcinoma after 2 hours; assay type: ADME, organism-based, Muscle tissue; details: in vivo, iv; method in brief: as §2
Mus musculus [19] = assay: Biodistribution of intravenously injected [82Br]-labeled compound in heart of BDF1 female mice bearing subcutaneous Lewis lung carcinoma after 2 hours; assay type: ADME, organism-based; details: in vivo, iv; method in brief: as §2
Mus musculus [20] = assay: Biodistribution of intravenously injected [82Br]-labeled compound in skin of BDF1 female mice bearing subcutaneous Lewis lung carcinoma after 1 hours; assay type: ADME, organism-based, Zone of skin; details: in vivo, iv; method in brief: as §2
Mus musculus [21] = assay: Biodistribution of intravenously injected [82Br]-labeled compound in skin of BDF1 female mice bearing subcutaneous Lewis lung carcinoma after 8 hours; assay type: ADME, organism-based, Zone of skin; details: in vivo, iv; method in brief: as §2
Mus musculus [22] = assay: Biodistribution of intravenously injected [82Br]-labeled compound in tumor of BDF1 female mice bearing subcutaneous Lewis lung carcinoma after 2 hours; assay type: ADME, organism-based; details: in vivo, iv
Mus musculus [23] = species: Mus musculus; assay: Urinary [131I]- compound observed in BDF1 female mice bearing lewis lung tumor after 6-7 hr of injected [131I]-compound; assay type: functional, tissue-based; details: Urine
Mus musculus [24] = assay: Biodistribution of intravenously injected [131I]-labeled compound in muscle of BDF1 female mice bearing subcutaneous Lewis lung carcinoma after 24 hours; assay type: ADME, organism-based, Muscle tissue; details: in vivo, iv
Method in brief: (§3)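 Female BDF1 mice with subcutaneous Lewis lung carcinoma given i.v. 0.5-1.8 μg of 131I-labeled nucleoside (55-110 kBq). Killed at set times. Tissues weighed wet and γ-counted. Radioactivity expressed as percent injected dose per gram wet tissue, mean ± SD of six animals.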

Mus musculus [25] = assay: Biodistribution of intravenously injected [82Br]-labeled compound in blood of BDF1 female mice bearing subcutaneous Lewis lung carcinoma after 4 hours; assay type: ADME, organism-based; details: in vivo, iv, in the assay text read “[131I]-labeled” for “[82Br]-labeled”
Mus musculus [26] = assay: Biodistribution of intravenously injected [131I]-labeled compound in muscle of BDF1 female mice bearing subcutaneous Lewis lung carcinoma after 0.5 hours; assay type: ADME, organism-based, Muscle tissue; details: in vivo, iv
Method in brief: (§4)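 Female BDF1 mice bearing subcutaneous Lewis lung carcinoma received a single intravenous dose of 0.5-1.8 μg of the 131I-labeled nucleoside (55-110 kBq). They were sacrificed at set times, and tissues were weighed wet and γ-counted. Activity is expressed as percent of injected dose per gram of wet tissue, given as mean ± standard deviation for six animals.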

Mus musculus [27] = assay: Biodistribution of intravenously injected [131I]-labeled compound in muscle of BDF1 female mice bearing subcutaneous Lewis lung carcinoma after 4 hours; assay type: ADME, organism-based, Muscle tissue; details: in vivo, iv; method in brief: as §3
Mus musculus [28] = assay: Biodistribution of intravenously injected [131I]-labeled compound in liver of BDF1 female mice bearing subcutaneous Lewis lung carcinoma after 4 hours; assay type: ADME, organism-based; details: in vivo, iv; method in brief: as §4
Mus musculus [29] = species: Mus musculus; assay: Other urinary compounds observed in BDF1 female mice bearing lewis lung tumor after 0-0.5 hr of injected [131I]-compound; assay type: functional, tissue-based; details: Urine
Mus musculus [30] = assay: Biodistribution of intravenously injected [131I]-labeled compound in gut of BDF1 female mice bearing subcutaneous Lewis lung carcinoma after 1 hours; assay type: ADME, organism-based; details: in vivo, iv; method in brief: as §4
Mus musculus [31] = species: Mus musculus; assay: Urinary [131I]5-iodouracil observed in BDF1 female mice bearing lewis lung tumor after 6-7 hr of injected [131I]-compound; assay type: functional, tissue-based; details: Urine
Mus musculus [32] = assay: Biodistribution of intravenously injected [131I]-labeled compound in stomach of BDF1 female mice bearing subcutaneous Lewis lung carcinoma after 1 hours; assay type: ADME, organism-based; details: in vivo, iv; method in brief: as §3
Mus musculus [33] = assay: Biodistribution of intravenously injected [131I]-labeled compound in kidney of BDF1 female mice bearing subcutaneous Lewis lung carcinoma after 0.25 hours; assay type: ADME, organism-based; details: in vivo, iv; method in brief: as §4
Mus musculus [34] = assay: Biodistribution of intravenously injected [131I]-labeled compound in stomach of BDF1 female mice bearing subcutaneous Lewis lung carcinoma after 24 hours; assay type: ADME, organism-based; details: in vivo, iv; method in brief: as §3
Mus musculus [35] = assay: Biodistribution of intravenously injected [131I]-labeled compound in heart of BDF1 female mice bearing subcutaneous Lewis lung carcinoma after 24 hours; assay type: ADME, organism-based; details: in vivo, iv; method in brief: as §4
Mus musculus [36] = assay: Biodistribution of intravenously injected [131I]-labeled compound in bone of BDF1 female mice bearing subcutaneous Lewis lung carcinoma after 8 hours; assay type: ADME, organism-based, Bone element; details: in vivo, iv; method in brief: as §4
Mus musculus [37] = assay: Biodistribution of intravenously injected [131I]-labeled compound in heart of BDF1 female mice bearing subcutaneous Lewis lung carcinoma after 4 hours; assay type: ADME, organism-based; details: in vivo, iv; method in brief: as §4
Mus musculus [38] = assay: Biodistribution of intravenously injected [131I]-labeled compound in lung of BDF1 female mice bearing subcutaneous Lewis lung carcinoma after 4 hours; assay type: ADME, organism-based; details: in vivo, iv; method in brief: as §4

Injected dose/g (Mus musculus [1]): 0.79%
Injected dose/g (Mus musculus [2]): 0.14%
Injected dose/g (Mus musculus [3]): 0.24%
Injected dose/g (Mus musculus [4]): 0.38%
Injected dose/g (Mus musculus [5]): 1.36%
Injected dose/g (Mus musculus [6]): 0.4%
Injected dose/g (Mus musculus [7]): 0.41%
Injected dose/g (Mus musculus [8]): 0.42%
Injected dose/g (Mus musculus [9]): 0.67%
Injected dose/g (Mus musculus [10]): 0.49%
Injected dose/g (Mus musculus [11]): 0.35%
Injected dose/g (Mus musculus [12]): 0.53%
Injected dose/g (Mus musculus [13]): 0.95%
Injected dose/g (Mus musculus [14]): 0.89%
Injected dose/g (Mus musculus [15]): 0.52%
Injected dose/g (Mus musculus [16]): 1.7%
Injected dose/g (Mus musculus [17]): 0.32%
Injected dose/g (Mus musculus [18]): 0.19%
Injected dose/g (Mus musculus [19]): 0.48%
Injected dose/g (Mus musculus [20]): 0.45%
Injected dose/g (Mus musculus [21]): 0.34%
Injected dose/g (Mus musculus [22]): 0.57%
SMILES: O=c1[nH]c(=O)n([C@H]2O[C@@H](CO)[C@H](O)[C@H]2F)cc1Br

Injected dose/g (Mus musculus [24]): 0.03%
Injected dose/g (Mus musculus [25]): 8.5%
Injected dose/g (Mus musculus [26]): 2%
Injected dose/g (Mus musculus [27]): 1.3%
Injected dose/g (Mus musculus [28]): 2.6%
Injected dose/g (Mus musculus [30]): 2.5%
Injected dose/g (Mus musculus [32]): 4.5%
Injected dose/g (Mus musculus [33]): 21.1%
Injected dose/g (Mus musculus [34]): 0.21%
Injected dose/g (Mus musculus [35]): 0.1%
Injected dose/g (Mus musculus [36]): 0.7%
Injected dose/g (Mus musculus [37]): 3.5%
Injected dose/g (Mus musculus [38]): 4.5%
SMILES: O=c1[nH]c(=O)n([C@@H]2O[C@H](CO)[C@@H](O)[C@H]2F)cc1I
Radioactive constituents (Mus musculus [23]): 60.2%
Radioactive constituents (Mus musculus [29]): 2.6%
Radioactive constituents (Mus musculus [31]): 0%
